Measured values taken from ChEMBL document CHEMBL1146321, “Transformation of mu-opioid receptor agonists into biologically potent mu-opioid receptor antagonists” (Bioorg Med Chem, 2007).
Activity calls are given as the source filed them.

Columns and labels:
[1] = target: Opioid receptors; mu & delta (Rattus norvegicus) (UniProt P33533+P33535); test: Selectivity for rat mu opioid receptor over rat delta opioid receptor; type: protein assay
Mus musculus [2] = test: Inhibition of morphine-induced spinal antinociception in intracerebroventricularly dosed mouse by tail-flick test; type: functional, organism-based
Outline: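 Male mice given morphine 4 mg/kg sc, then compound icv 5 min later. Tail-flick latency measured to radiant heat, baseline 2–3 s, cut-off 8 s.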

[3] = target: Mu-type opioid receptor (Cavia porcellus) (UniProt P97266); test: Agonist activity at mu opioid receptor in Hartley guinea pig intestine assessed as inhibition of electrically evoked myenteric plexus longitudinal muscle contractions at 10000 nM; type: functional, tissue-based
Sequence of Mu-type opioid receptor (Cavia porcellus) (P97266 whole entry): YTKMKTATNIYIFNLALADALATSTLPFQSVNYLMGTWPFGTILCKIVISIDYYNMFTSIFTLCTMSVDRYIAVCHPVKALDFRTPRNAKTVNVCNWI

[4] = target: T1, Delta-type opioid receptor (Mus musculus, UniProt P32300); test: Antagonist activity at delta opioid receptor in mouse vas deferens assessed as inhibition of deltorphin 2-induced effect on muscle contractions; type: functional, tissue-based; conditions: read-out: pA2 (converted)
T1 sequence (P32300 whole entry): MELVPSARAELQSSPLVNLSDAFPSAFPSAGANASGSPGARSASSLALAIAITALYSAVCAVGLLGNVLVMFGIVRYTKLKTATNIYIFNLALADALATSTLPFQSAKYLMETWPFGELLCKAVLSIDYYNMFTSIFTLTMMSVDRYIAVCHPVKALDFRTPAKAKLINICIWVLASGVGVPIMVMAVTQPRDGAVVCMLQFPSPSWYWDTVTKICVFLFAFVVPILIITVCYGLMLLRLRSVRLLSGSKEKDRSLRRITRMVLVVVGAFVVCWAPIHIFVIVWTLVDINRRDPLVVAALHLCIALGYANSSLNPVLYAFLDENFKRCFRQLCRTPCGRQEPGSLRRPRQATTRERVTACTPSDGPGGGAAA

[5] = Ratio of pA2 for delta opioid receptor in MVD to pA2 for mu opioid receptor in GPI; type: functional
Mu-type opioid receptor [6] = target: T2, Mu-type opioid receptor (Cavia porcellus, UniProt P97266); test: Antagonist activity at mu opioid receptor in Hartley guinea pig intestine assessed as inhibition of DAMGO-induced effect on myenteric plexus longitudinal muscle contractions; type: functional, tissue-based; conditions: read-out: pA2 (converted)
T2 sequence (P97266 whole entry): as the sequence (P97266 whole entry) above

[7] = target: Delta-type opioid receptor (Rattus norvegicus, UniProt P33533); test: Displacement of [3H]deltorphin 2 from delta opioid receptor in rat brain P2 synaptosome; type: tissue-based
Sequence of Delta-type opioid receptor (Rattus norvegicus, UniProt P33533) (P33533 whole entry): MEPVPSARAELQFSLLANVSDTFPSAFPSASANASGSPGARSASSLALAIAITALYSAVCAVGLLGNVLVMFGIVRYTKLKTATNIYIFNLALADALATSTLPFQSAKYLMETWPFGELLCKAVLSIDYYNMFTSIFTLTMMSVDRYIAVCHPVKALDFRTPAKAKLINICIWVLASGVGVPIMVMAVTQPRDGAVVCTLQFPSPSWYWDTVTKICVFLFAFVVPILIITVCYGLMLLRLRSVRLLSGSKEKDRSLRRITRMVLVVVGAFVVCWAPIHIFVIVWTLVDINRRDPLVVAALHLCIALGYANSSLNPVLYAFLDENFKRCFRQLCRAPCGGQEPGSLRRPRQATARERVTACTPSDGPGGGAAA

[8] = target: T1, Delta-type opioid receptor; test: Agonist activity at delta opioid receptor in mouse vas deferens assessed as inhibition of electrically evoked muscle contractions; type: functional, tissue-based
Outline: (§1)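 Isolated tissue in organ baths of balanced physiological salt buffer, pH 7.5: male Hartley guinea pig ileum myenteric plexus longitudinal muscle (μ) or single mouse vas deferens (δ). Agonist inhibition of electrically evoked contractions; IC50 (nM) from dose–response curves, mean ± SE of five to six separate tissue preparations.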

[9] = target: Delta-type opioid receptor (Mus musculus) (UniProt P32300); test: Agonist activity at delta opioid receptor in mouse vas deferens assessed as inhibition of electrically evoked muscle contractions at 10000 nM; type: functional, tissue-based
Sequence of Delta-type opioid receptor (Mus musculus) (P32300 whole entry): as the sequence (P32300 whole entry) above

Mu-type opioid receptor [10] = target: Mu-type opioid receptor (Rattus norvegicus, UniProt P33535); test: Displacement of [3H]DAMGO from mu opioid receptor in rat brain P2 synaptosome; type: tissue-based
Sequence of Mu-type opioid receptor (Rattus norvegicus, UniProt P33535) (P33535 whole entry): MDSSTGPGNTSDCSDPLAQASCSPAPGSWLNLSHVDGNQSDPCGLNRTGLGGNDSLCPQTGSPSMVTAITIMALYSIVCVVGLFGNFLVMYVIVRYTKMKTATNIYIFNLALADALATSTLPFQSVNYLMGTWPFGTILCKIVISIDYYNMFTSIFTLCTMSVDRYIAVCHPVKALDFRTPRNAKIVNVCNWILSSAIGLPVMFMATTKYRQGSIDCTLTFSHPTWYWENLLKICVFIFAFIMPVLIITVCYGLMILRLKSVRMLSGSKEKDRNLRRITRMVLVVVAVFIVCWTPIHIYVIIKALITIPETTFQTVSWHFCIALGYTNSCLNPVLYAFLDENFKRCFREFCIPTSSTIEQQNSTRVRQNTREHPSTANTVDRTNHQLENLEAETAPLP

Mus musculus [11] = test: Inhibition of morphine-induced antinociception in mouse at 0.148 ng, icv after 10 mins by hot plate test; type: functional, organism-based
Outline: (§2)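 Male mice received morphine 4 mg/kg sc, then test compound icv 5 min later. Hot plate at 55.0 °C; latency to hind-paw licking or shaking, baseline 15 s, cut-off 30 s, read 10 min after icv dosing. Results as %MPE. AD50 is the dose blocking 50% of morphine antinociception at 10 min; 95% confidence limits; n = 10–17 mice per point.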

Mu-type opioid receptor [12] = target: T2, Mu-type opioid receptor; test: Agonist activity at mu opioid receptor in Hartley guinea pig intestine assessed as inhibition of electrically evoked myenteric plexus longitudinal muscle contractions; type: functional, tissue-based; outline: as §1
Mus musculus [13] = test: Inhibition of morphine-induced antinociception in mouse at 2.38 ng, icv after 10 mins by hot plate test; type: functional; outline: as §2
Hippocampus = test: Inhibition of ethanol-induced frequency of spontaneous inhibitory post-synaptic currents in rat hippocampal neurons by patch clamp technique at 300 nM; type: functional
Outline: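 Rat hippocampal slices (300 µm), held in oxygenated ACSF 60 min at room temperature. Whole-cell patch clamp of CA1 pyramidal cells at −70 mV. GABAA IPSCs isolated with 50 µM AP5 and 20 µM DNQX. Recording periods of 10 min each: baseline, then 60 mM EtOH, then compound in EtOH. n = 6 slices; paired t-tests.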

Sequence of Opioid receptors; mu & delta (Rattus norvegicus) (P33533 whole entry, looked up): as the sequence (P33533 whole entry) above
Sequence of Opioid receptors; mu & delta (Rattus norvegicus) (P33535 whole entry, looked up): as the sequence (P33535 whole entry) above

SMILES	Ratio Ki [1]	Activity (Mus musculus [2])	inhibition [3]	Kb [4]	Ratio pA2 [5]	Kb (Mu-type opioid receptor [6])	Ki [7]	IC50 [8]	inhibition [9]	Ki (Mu-type opioid receptor [10])	Activity (Mus musculus [11])	IC50 (Mu-type opioid receptor [12])	AD50 (Mus musculus [13])	inhibition at 0.3 µM (Hippocampus)
C=CCN[C@@H](Cc1c(C)cc(O)cc1C)C(=O)N1CCC[C@H]1C(=O)N[C@@H](Cc1ccccc1)C(=O)N[C@@H](Cc1ccccc1)C(N)=O	1240	inactive	49.3%	479 nM	186	2.57 nM	560 nM	> 10000 nM	42.8%	0.45 nM	inactive	> 10000 nM	–	–
C=CCN1CC[C@]23c4c5ccc(O)c4O[C@H]2C(=O)CC[C@@]3(O)[C@H]1C5 [NALOXONE]	–	–	–	–	–	–	–	–	–	–	–	–	2.38 ng	–
C=CCN[C@@H](Cc1ccc(O)cc1)C(=O)N1CCC[C@H]1C(=O)N[C@@H](Cc1ccccc1)C(=O)N[C@@H](Cc1ccccc1)C(N)=O	57	–	–	–	–	–	–	–	–	–	–	–	–	–
C=CCN[C@@H](Cc1c(C)cc(O)cc1C)C(=O)N1CCC[C@H]1C(=O)N[C@@H](Cc1c[nH]c2ccccc12)C(=O)N[C@@H](Cc1ccccc1)C(N)=O	40	–	49%	47.9 nM	7.2	6.61 nM	10.3 nM	> 10000 nM	37.5%	0.26 nM	–	> 10000 nM	–	26%
Cc1cc(O)cc(C)c1C[C@H](N)C(=O)N1CCC[C@H]1C(=O)N[C@@H](Cc1c[nH]c2ccccc12)C(=O)N[C@@H](Cc1ccccc1)C(N)=O	104	–	–	2.51 nM	–	–	5.6 nM	> 10000 nM	21.6%	0.054 nM	–	0.27 nM	–	–
C=CCNC(=O)[C@H](Cc1ccccc1)NC(=O)[C@H](Cc1ccccc1)NC(=O)[C@@H]1CCCN1C(=O)[C@H](Cc1ccc(O)cc1)NCC=C	6	–	–	–	–	–	–	–	–	–	–	–	–	–
